Results as given in ChEMBL document CHEMBL1129733, “Aminoacetyl moiety as a potential surrogate for diacylhydrazine group of SC-51089, a potent PGE2 antagonist, and its analogs” (J Med Chem, 1996).

How the values were obtained:
[1] = molecular target: Prostaglandin E2 receptor EP1 (Cavia porcellus); test: PGE-2 (EP1 subtype) antagonistic activity as PGE2-stimulated guinea pig ileum muscle strip assay; conditions: read-out: pA2 (converted)
[2] = species on record: Mus musculus; test: Antinociceptive activity in mouse by using phenylbenzoquinone writing assay.; format: functional
In short: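 Mice given test compound at an initial screening dose of 30 mg/kg. ED50 determined only for compounds producing a response in seven of ten animals, with 95% confidence limits (p < 0.05).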

| Compound | Kb [1] [nM] | ED50 [2] [mg/kg] |
| --- | --- | --- |
| O=C(CCc1ccncc1)NNC(=O)N1Cc2ccccc2Oc2ccc(Cl)cc21 | 316 | 6.8 |
| CCS(=O)(=O)CCC(=O)NNC(=O)N1Cc2ccccc2Oc2ccc(Cl)cc21 | 1580 | 7.4 |
| O=C(NNC(=O)C(F)(F)C(O)c1ccccn1)N1Cc2ccccc2Oc2ccc(Cl)cc21 (stereo not drawn) | 31.6 | 9.1 |
| CCS(=O)(=O)CCC(=O)CNC(=O)N1Cc2ccccc2Oc2ccc(Cl)cc21 | 2510 |  |
| O=C(CCc1ccncc1)NCC(=O)N1Cc2ccccc2Oc2ccc(Cl)cc21 | 2000 |  |
| CCS(=O)(=O)CCC(=O)NCC(=O)N1Cc2ccccc2Oc2ccc(Cl)cc21 | 2000 |  |
| O=C(CNC(=O)C(F)(F)C(O)c1ccccn1)N1Cc2ccccc2Oc2ccc(Cl)cc21 (stereo not drawn) |  | 8.1 |
| O=C(CCSCc1ccco1)CNC(=O)N1Cc2ccccc2Oc2ccc(Cl)cc21 | 63.1 |  |
| O=C(CCSCc1ccco1)NNC(=O)N1Cc2ccccc2Oc2ccc(Cl)cc21 |  | 0.9 |
| O=C(CCSCc1ccco1)NCC(=O)N1Cc2ccccc2Oc2ccc(Cl)cc21 | 39.8 |  |
